TAAR1 antag – human TAAR1 antagonists, primary screen, Fluo-8 calcium fluorescence, CHO RD-HGA16 cells; hit rate 1.5% among 360,000; Trace amine-associated receptor 1 (Homo sapiens), Q96RJ0; inhibition, % at 3 µM; AID 624466, 2012; antagonist;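 active = inhibition above a per-plate cutoff, the mean inhibition of test compounds on that plate plus 3 SD, cut at about 49% in these data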;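 note: 0% = DMSO plus EC80 beta-PEA response and 100% = DMSO alone without agonist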
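Material: RD-HGA16 CHO cells with stable hTAAR1 and Gα16; Dosing: single nominal final test compound concentration of 3 µM; Schedule: seeding 17-24 h prior, 75-min 37 °C, 30-min RT dye loading; Detection: kinetic Fluo-8 calcium fluorescence measurement; Measure: % inhibition from peak post-agonist over basal fluorescence ratio; Benchmarks: vehicle and agonist controls.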
M1 PAM – human M1 muscarinic receptor positive allosteric modulators, primary screen, CHO-K1 cells, Fluo-8 calcium fluorescence, 1536-well. Muscarinic acetylcholine receptor M1 (Homo sapiens), P11229. CHO-K1 hM1, ACh EC20; 0% = ACh EC20, 100% = maximal ACh. activation, % at 3 µM. hit rate 0.088% among 360,000. AID 588819, 2011; in the data active = activation above about 19%, passing the limit was not always enough
Target sequence (P11229 whole entry, looked up): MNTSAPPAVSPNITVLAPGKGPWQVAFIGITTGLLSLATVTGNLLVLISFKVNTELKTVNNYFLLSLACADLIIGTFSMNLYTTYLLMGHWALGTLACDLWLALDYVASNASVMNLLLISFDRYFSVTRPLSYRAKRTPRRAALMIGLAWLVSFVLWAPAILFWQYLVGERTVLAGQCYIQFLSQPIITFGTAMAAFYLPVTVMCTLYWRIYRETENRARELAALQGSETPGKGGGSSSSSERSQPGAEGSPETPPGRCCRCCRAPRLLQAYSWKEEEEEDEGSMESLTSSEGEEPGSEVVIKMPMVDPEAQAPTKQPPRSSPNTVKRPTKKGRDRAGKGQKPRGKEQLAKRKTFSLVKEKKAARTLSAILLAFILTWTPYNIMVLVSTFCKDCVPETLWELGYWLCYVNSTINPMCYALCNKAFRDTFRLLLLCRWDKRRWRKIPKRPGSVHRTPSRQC
TAAR1 ag – human TAAR1 agonists, primary screen, Fluo-8 calcium fluorescence, CHO RD-HGA16 cells. vehicle wells 0%, saturating PEA agonist 100%. activation, % at 3 µM. hit rate 0.99% among 360,000. Trace amine-associated receptor 1 (Homo sapiens), Q96RJ0;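 active = activation above the mean activation of all test compounds in the run plus 3 SD, cut at about 38% in these data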
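Repeats: no replicates (n 1) | Material: CHO-derived RD-HGA16 cells with stable Gα16 and human TAAR1 | Technique: Kinetic Fluo-8 calcium fluorescence | Schedule: 17-24 h seeding, 75 min 37 °C dye, 30 min RT | Evaluation: % activation from peak over basal fluorescence ratio, DMSO-to-PEA scaled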
M1 antag – human M1 muscarinic receptor antagonists, primary screen, CHO-K1 cells, Fluo-8 calcium fluorescence, 1536-well; Muscarinic acetylcholine receptor M1 (Homo sapiens), P11229; CHO-K1 hM1, ACh EC80 antagonist; inhibition, % at 3 µM; hit rate 1.3% among 360,000;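 active = percent inhibition above its own plate's cutoff, namely the mean of that plate's compound wells plus 3 SD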;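 note: peak over basal fluorescence ratio during 140 s after agonist addition; 0% = ACh EC80 plus DMSO and 100% = DMSO alone without agonist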
M1 ag – human M1 muscarinic receptor agonists, primary screen, Fluo-8 calcium fluorescence, CHO-K1 cells, HTS | CHO-K1 hM1, agonist mode; 0% DMSO, 100% acetylcholine EC100 | activation, % at 3 µM | hit rate 0.33% among 360,000;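 active = activation above the run's mean compound activation plus 3 SD, cut at about 16% in these data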;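 note: peak over basal fluorescence ratio within a 140 s kinetic read after compound addition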
* hit, by the source's call; . = no result shown. A selection: hits, their analogues and other compounds. The true share with any hit is near 3.4%.

SMILES	TAAR1 antag	M1 PAM	TAAR1 ag	M1 antag	M1 ag
O=S1(=O)CC(N2CCC(Cc3ccccc3)CC2)CN1C1CCCCC1 (stereo unspecified)	-9	-3	3	-5	-4
O=C1N=c2ccccc2=C1c1sc(=S)n(-c2ccc(O)cc2)c1O	-11	-2	0	-8	-5
Cc1ncsc1C(=O)Nc1cccc(C(F)(F)F)c1	-2	-6	-2	4	-4
CCCCNC(=O)C[C@@H]1C[C@@]2(C(=O)OC)CCCCC=C2N(Cc2ccco2)C1=O	-17	.	3	.	.
O=C(c1cc(-c2ccccc2)nc2ccccc12)N1CCCC1	-16	9	4	-18	1
CC(C)(C)NC(=O)C1C(c2ccc(C(F)(F)F)cc2)=Nc2ccccc2N1C(=O)c1cccc2ccccc12 (stereo unspecified)	-37	.	0	.	.
Cc1nn(Cc2ccccc2Cl)c(C)c1NC(=O)c1ccn(C)n1	-10	13	-2	-3	-3
N=C(N)SCc1ccccn1	4	-6	9	-2	30*
O=C(NCc1ccco1)C(=O)NN=Cc1ccccc1O	-12	.	8	.	.
Cc1nc2nc(C)n(CCN3CCOCC3)c(=O)c2c(-c2cccc([N+](=O)[O-])c2)c1C(=O)CCCCCCCCCCN1CCC(c2ccccc2)(c2ccccc2)CC1	49*	-29	18	100*	-1
Cc1c(C(c2cc3c(cc2Br)OCO3)c2c(C)n(C)n(-c3ccccc3)c2=O)c(=O)n(-c2ccccc2)n1C	10	-21	5	39*	-8
O=C(NCCCCCCNC(=O)c1ccccc1O)c1ccccc1O	44	-23	9	32*	-1
CN(C)CC(O)COc1cc2ccccc2cc1C(=O)N1CCCCC1 (stereo unspecified)	0	-6	1	33*	10
C=CCC1(CC=C)CCCN1C(=O)c1cc(COc2ccc(F)c(F)c2)on1	38	-13	6	26	-1
CCC(NC(=S)NCc1ccc(F)cc1)c1ccc(C(C)C)cc1 (stereo unspecified)	38	-23	11	97*	2
CCc1cc2c(nc1CC)CCCN2C	-3	.	4	.	.
Cc1ccc(CNc2nc3c([nH]2)c(=O)n(C)c(=O)n3C)cc1	-28	3	12	1	3
CC1CCC(C(C)C)C(OCC[N+](C)(C)C)C1 (stereo unspecified)	6	-22	0	100*	-10
C[C@@H]1CN([C@@H](C)CO)C(=O)CCCn2nncc2CO[C@H]1CN(C)Cc1ccc(Oc2ccccc2)cc1	7	-29	2	40*	-12
CCn1c(=O)c(C(=O)NNC(=O)c2ccccc2Br)c(O)c2ccccc21	8	11	46*	-17	10
COc1cc2c(cc1Cl)/C(=C\CCN(C)C)c1ccccc1S2	-11	-17	10	66*	-4
Cc1cc(OCC(=O)Nc2ccc(N3CCCC3)cc2)cc(C)c1Cl	-7	-22	-1	58*	-5
CCOC(=O)N1CCC(NCCNC(=O)c2ccccc2Cl)CC1	3	-16	2	38*	43*
CCCCCCSc1cccc(-c2nc3ccccn3c2NCc2ccccc2)c1	44	-10	6	15	-5
Cc1ccc(CNC(=O)c2cccc3c2C(=O)c2ccc(N4CCCCC4)cc2S3(=O)=O)cc1	71*	-17	47*	22	10
SMILES	TAAR1 antag	M1 PAM	TAAR1 ag	M1 antag	M1 ag
c1ccc(COc2ccc(CNCc3cccnc3)cc2)cc1	10	-32	10	31*	-12
N#C/C(=C/c1ccc(-c2ccccc2)o1)c1nc(-c2cccs2)cs1	55*	-3	34	19	14
C=C1C(=O)C=C2CN(C(=O)c3ccccc3)[C@@](Cc3ccc(F)cc3)(C(=O)OC)[C@@H]12	.	-34	.	103*	72*
Cc1c(CN2CCC(CO)(CCOc3ccccc3)CC2)[nH]c2c(Cl)cccc12	26	5	41*	-3	3
COc1ccccc1N1CCN(C(=O)C2CCCN(S(=O)(=O)c3ccc4c(c3)CCCN4C(C)=O)C2)CC1 (stereo unspecified)	68*	-15	15	30	3
C#CCOCCOCCOCCNc1nc(N2CCN(C(=O)CCCCCCCCCCNC(=O)[C@@H](CCC(=O)O)n3cc(CCCCCN)nn3)CC2)nc(N2CCN(C(=O)CCCCCCCCCCNC(=O)[C@H](CO)n3cc(CCCCCN)nn3)CC2)n1	.	7	.	-3	-1
COc1ccc(CN2C(=O)CSCC2(C)C(=O)NCc2ccccc2)cc1 (stereo unspecified)	-2	.	5	.	.
CSC(=Nc1ccccc1)N=C(SCc1ccccc1)N(C)C	77*	-25	10	49*	2
COc1ccccc1/C=C1/C(=O)N(c2ccccc2)N=C1C	16	5	37*	-3	0
O=C(Nc1ccc(C(O)(C(F)(F)F)C(F)(F)F)cc1)c1ccc(Cl)c([N+](=O)[O-])c1	57*	-12	6	1	-7
Cn1c(=O)cc(Nc2ccccc2)[nH]c1=O	-8	11	18	-18	0
Cc1nc(C(=O)NCc2ccccc2)sc1C1(C)CC(c2ccccc2)=NO1 (stereo unspecified)	18	5	16	-11	17*
Cc1ccc(NC(=O)CN(C)C(=O)C(C)OC(=O)c2ccccc2NCCO)cc1 (stereo unspecified)	-15	28*	4	-27	2
O=C(C[C@@H]1C/C=C\CCC(=O)O[C@H](c2ccccc2)CNC1=O)N[C@H](CO)Cc1ccccc1	3	6	5	3	18*
CCCC(C)c1nnc(NC(=O)COc2ccc3c(c2)OCO3)s1 (stereo unspecified)	-4	-13	27	8	-10
Cc1ccc(C(=O)NC(C)c2ccc(S(N)(=O)=O)cc2)s1 (stereo unspecified)	9	29*	-4	1	-1
O=C(C(=O)N1CCOCC1)c1cn(CC(=O)N2CCc3ccccc3C2)c2ccccc12	-14	5	2	-4	-4
CC12CCC(=O)C=C1CCC1C2C(O)CC2(C)C(c3csc(N)n3)CCC12 (stereo unspecified)	2	-29	14	42*	-4
NC(Cc1ccc(O)cc1)C(=O)NN=Cc1ccccc1O (stereo unspecified)	-7	.	2	.	.
O=c1c2cc(Br)ccc2nc2n1CCCCC2	.	-20	.	86*	-4

Screening results deposited in PubChem BioAssay by The Scripps Research Institute Molecular Screening Center.
